Laboratory results from article PMC6360136 (Investigational new drugs, 2018).

Key:
EC68 cells = test: Cell viability assay; format: cell-based, human; settings: EC68 primary pancreatic cancer cells, MTT, 48 h
PANC-1 cells = test: Cell viability assay; format: cell-based, human; settings: PANC-1 cells, MTT, 48 h
[1] = test system: RTKs (EGFR, Met, IGF-1Rβ) in PANC-1 and EC46 cells; test: Immunoblot analysis of receptor tyrosine kinases; format: cell-based, human; settings: 24 h
How it was run: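 PANC-1 and EC46 cells were seeded at 200,000/well and attached overnight. Medium was renewed with the test compound or EtOH control added. Whole-cell lysates were taken at 24 h in phosphatase-safe buffer and protein was quantified by BCA. Equal protein was resolved on 4–12% SDS-PAGE and transferred to PVDF. Blots were probed for EGFR, Met, IGF-1Rβ and β-actin, with chemiluminescent detection.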

[2] = test system: EC68, EC46 and PANC-1 cells; test: Cell growth MTT assay; format: cell-based, human; settings: in vitro studies, Fig. 1, MTT 48 h
How it was run: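 PANC-1 and primary patient-derived pancreatic cancer lines EC46 and EC68 were grown in DMEM/F-12K (1:1) with 10% FBS at 37 °C and 5% CO2. Cells were seeded at 5000/well and attached overnight. They were then exposed for 48 h to the test compound at various concentrations or to EtOH solvent control. Viability was read by MTT, and curves were fitted by nonlinear regression.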

[3] = test system: orthotopic pancreatic PDX tumor; test: Ki-67 staining of PDX tumors; format: in vivo, NSG mice; settings: PDX tumors at euthanasia, 0.25 mg/kg i.p. every other day, vs vehicle
How it was run: (§1)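 Orthotopic PDX mice received test compound 0.25 mg/kg i.p. or DMSO every other day. At endpoint, tumours were formalin-fixed and paraffin-embedded, and 5 micron sections were cut. Sections were stained for Ki-67 (proliferation) or by TUNEL (apoptosis). Ki-67 was scored as the average number of positive cells per high-power field by image analysis.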

[4] = test system: orthotopic pancreatic PDX tumor; test: TUNEL staining of PDX tumors; format: in vivo, NSG mice; settings: PDX tumors at euthanasia, 0.25 mg/kg i.p. every other day, vs vehicle
How it was run: as §1

## CC[C@H](C)[C@@H]1C(=O)N2CCC[C@@H]2C(=O)O[C@H](C(C)(C)C)C[C@@H](C)C[C@@H](O)C(C)(C)C2=N[C@H](CCC(=O)N[C@@H](Cc3ccc(OC)cc3)C(=O)N(C)[C@@H](C)C(=O)N1C)CS2 [Apra S10, apratoxin S10]
EC68 cells
  GI50: 0.35 nM
PANC-1 cells
  GI50: 2.75 nM
[1]
  effect on RTKs: potently downregulated various RTKs
[2]
  concentration required to achieve the maximal response: around 50 nM
  concentration required to achieve the maximal response (minimum effective concentration): ~40 ng/mL
[3]
  decrease in the number of cells undergoing proliferation (Ki-67): > 50%
[4]
  number of cells undergoing apoptosis (TUNEL): no difference
